Measurements gathered from unrelated publications.
Each line is one published result; the experiments were not run side by side.
BACE1: Beta-secretase 1 (BACE1, Homo sapiens, UniProt P56817)
ELANE: Neutrophil elastase (ELANE, Homo sapiens, UniProt P08246)

Compound	target	assay	conditions	IC50 [µM]
[N-]=[N+]=N[C@H](CC(=O)NO)Cc1ccc(O)cc1	Endoplasmic reticulum aminopeptidase 2 (ERAP2, Homo sapiens, UniProt Q6P179)	enzyme activity, inhibitor, fluorescence		59
Cc1ncsc1-c1ccc(CNC(=O)[C@@H]2C[C@H](O)CN2C(=O)[C@@H](NC(=O)C2(F)CC2)C(C)(C)C)c(OCCc2ccc(CN3CCN(c4cc(-c5ccccc5O)nnc4N)CC3)cc2)c1	SWI/SNF-related matrix-associated actin-dependent regulator of chromatin subfamily A member 2, bromodomain (SMARCA2, Homo sapiens, UniProt P51531)	ligand displacement, TR-FRET		1.3
COc1ccc2c(Oc3ccc4c(C(=O)Nc5ccccc5N)cccc4c3)ccnc2c1	Mitogen-activated protein kinase 8 (MAPK8, Homo sapiens, UniProt P45983)	enzyme activity, inhibitor		> 0.5
CC(C)c1cc(NC(=O)Nc2ccc(F)c(F)c2)n(-c2ccccc2)n1	Kir3.1/Kir3.2 (Homo sapiens, UniProt P48051+P48549)	ion flux, inhibitor		2.5
Cc1cccc(-c2noc(-c3ccc(NC(=O)C4CC(=O)N(Cc5cccnc5)C4)cc3)n2)c1 (centres unmarked)	Relaxin-3 receptor 1 (RXFP3, Homo sapiens, UniProt Q9NSD7)	cAMP, antagonist, TR-FRET		4.04
NC1=NCC(c2cccc3ccccc23)OC1 (centres unmarked)	BACE1	enzyme activity, inhibitor, FRET	pH 5	1100
CC(=O)N[C@H]1CSSC[C@@H](C(=O)N[C@@H](Cc2c[nH]c3ccccc23)C(N)=O)NC(=O)[C@H](Cc2ccccc2)NC(=O)[C@H](CCCNC(=N)N)NC1=O	Melanocortin receptor 3 (MC3R, Homo sapiens, UniProt P41968)	ligand displacement, radioligand		1.2
Cc1cccc(C(=O)n2nc(Cl)c(=O)c3ccccc32)c1	ELANE	enzyme activity, inhibitor, fluorescence		0.97
CN1CCN(c2ccc(Nc3ncc4cc(C#N)c(=O)n(C5CCCC5)c4n3)cc2)CC1	Non-receptor tyrosine-protein kinase TYK2 (TYK2, Homo sapiens, UniProt P29597)	enzyme activity, inhibitor		0.112
COc1cc(NC(=O)N2CCC(n3c(=O)[nH]c4c(Br)cccc43)CC2)ccc1C	SMUG1 (Homo sapiens, UniProt Q53HV7)	enzyme activity, inhibitor		> 100
C=C(Cl)C(=O)Nc1cc(Nc2nc(N3CCOCC3)c3sccc3n2)c(OC)cc1N(C)CCN(C)C	Epidermal growth factor receptor (EGFR, Homo sapiens, UniProt P00533, L858R/T790M)	enzyme activity, inhibitor, ELISA		0.063
Cc1cccc(C(=O)n2ncc(=O)c3ccccc32)c1	ELANE	enzyme activity, inhibitor, fluorescence		0.056
O=C(O)Cc1ccccc1Nc1c(Cl)cccc1Cl	Delta-aminolevulinic acid dehydratase (Homo sapiens, UniProt P13716, C162A/K59N)	enzyme activity, inhibitor, absorbance	pH 8, with preincubation	9
O=c1oc2c(O)c(O)cc3c(=O)oc4c(O)c(O)cc1c4c23	DNA polymerase iota (Homo sapiens, UniProt Q9UNA4)	enzyme activity, inhibitor		0.081
CC(O)C(C)C(=O)N1CCC(NC(=O)Nc2ccc(OC(F)(F)F)c(F)c2)CC1 (centres unmarked)	Bifunctional epoxide hydrolase 2 (Ephx2, Mus musculus, UniProt P34914)	enzyme activity, inhibitor		0.0022
O=C(Nc1ccn(Cc2ccc(O)cc2C(F)(F)F)n1)c1c(F)cccc1F	Transient receptor potential cation channel subfamily V member 4 (TRPV4, Homo sapiens, UniProt Q9HBA0)	ion current, inhibitor		> 10
N#CC(C(=O)c1ccc(Cl)cc1Cl)=C1NC(=O)c2ccc(OCc3ccc4c(c3)OCO4)cc2N1	Cytoplasmic dynein 2 heavy chain 1 (DYNC2H1, Homo sapiens, UniProt Q8NCM8)	ATPase activity, inhibitor		11
Nc1ncc2c(n1)-c1c([nH]c3ccc(-c4ccc(F)cc4)cc13)CCC2	Non-receptor tyrosine-protein kinase TYK2, JH2 (TYK2, Homo sapiens, UniProt P29597)	target engagement in cells, BRET		> 10
CCn1ncc2c1-c1cnc(N)c(c1)O[C@H](C)c1cc(F)ccc1-c1nn(C)nc1C2	Muscle, skeletal receptor tyrosine-protein kinase (MUSK, Homo sapiens, UniProt O15146)	enzyme activity, inhibitor, radiometric		0.044
CC(C)(O)C1Cc2c(cc3occ(-c4ccc(O)cc4)c(=O)c3c2O)O1 (centres unmarked)	BACE1	enzyme activity, inhibitor		> 90
